Laboratory results from ChEMBL document CHEMBL1156610, “Synthesis, biological evaluation, and molecular modeling studies of methylene imidazole substituted biaryls as inhibitors of human 17alpha-hydroxylase-17,20-lyase (CYP17)--part II: Core rigidification and influence of substituents at the methylene bridge” (Bioorg Med Chem, 2008).
pIC50: −log10 of the molar value. Blank lines part the entries; values can stand above or below the compound they belong to.

Legend:
[1] = molecular target: T1, Steroid 17-alpha-hydroxylase/17,20 lyase (Homo sapiens, UniProt P05093); assay: Inhibition of human CYP17 expressed in Escherichia coli coexpressed with cytochrome P450 reductase
T1 sequence (P05093 whole entry): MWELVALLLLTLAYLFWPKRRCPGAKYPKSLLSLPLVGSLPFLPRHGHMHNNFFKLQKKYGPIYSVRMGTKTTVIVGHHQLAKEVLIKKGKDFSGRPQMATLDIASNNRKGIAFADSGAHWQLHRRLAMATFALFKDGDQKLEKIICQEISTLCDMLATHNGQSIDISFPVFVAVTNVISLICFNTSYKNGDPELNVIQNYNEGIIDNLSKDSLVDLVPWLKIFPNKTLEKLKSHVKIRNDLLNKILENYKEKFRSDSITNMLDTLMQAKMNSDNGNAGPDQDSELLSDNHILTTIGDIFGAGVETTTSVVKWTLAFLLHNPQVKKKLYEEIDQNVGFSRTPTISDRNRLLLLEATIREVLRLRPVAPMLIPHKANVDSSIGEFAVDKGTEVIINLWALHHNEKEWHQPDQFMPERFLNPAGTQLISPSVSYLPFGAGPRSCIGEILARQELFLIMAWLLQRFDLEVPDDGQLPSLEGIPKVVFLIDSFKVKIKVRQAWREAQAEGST
In short: (§1)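 Enzyme source: 50,000g sediment from homogenized E. coli coexpressing human CYP17 and cytochrome P450 reductase. Substrate progesterone (25 µM as printed), NADPH cofactor.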

CYP3A4 = CYP3A4 (Homo sapiens, UniProt P08684); assay: Inhibition of hepatic CYP3A4 expressed in insect microsomes at 1 uM; type: ADME, Microsome
In short: (§2)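 Recombinant human enzymes from baculovirus-infected insect cell microsomes, run per supplier protocol. Test concentration 1 µM; values are means of at least three independent tests, standard deviations under 5%.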

[2] = molecular target: T1, Steroid 17-alpha-hydroxylase/17,20 lyase; assay: Inhibition of CYP17; in short: as §1
CYP1A2 = molecular target: T2, CYP1A2 (Homo sapiens, UniProt P05177); assay: Inhibition of hepatic CYP1A2 expressed in insect microsomes at 1 uM; type: ADME, Microsome; in short: as §2
T2 sequence (P05177 whole entry): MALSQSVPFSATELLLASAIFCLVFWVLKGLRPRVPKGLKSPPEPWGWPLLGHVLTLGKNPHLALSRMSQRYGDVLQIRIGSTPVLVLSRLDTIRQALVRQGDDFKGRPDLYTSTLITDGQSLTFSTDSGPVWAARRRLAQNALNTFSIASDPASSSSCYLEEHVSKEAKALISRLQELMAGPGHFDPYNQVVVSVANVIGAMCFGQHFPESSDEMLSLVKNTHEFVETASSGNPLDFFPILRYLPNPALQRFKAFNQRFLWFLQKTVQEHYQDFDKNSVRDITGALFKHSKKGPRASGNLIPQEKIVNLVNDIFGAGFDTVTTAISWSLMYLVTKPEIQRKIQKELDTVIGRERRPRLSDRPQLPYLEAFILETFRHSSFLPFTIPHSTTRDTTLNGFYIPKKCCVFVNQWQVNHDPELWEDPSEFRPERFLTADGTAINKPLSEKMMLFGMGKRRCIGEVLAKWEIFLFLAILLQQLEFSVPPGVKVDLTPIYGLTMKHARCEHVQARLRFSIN

CYP11B2 = molecular target: T3, CYP11B2 (Homo sapiens, UniProt P19099); assay: Inhibition of human CYP11B2 at 0.2 uM using [4-14C]-11-dexycorticosterone as a substrate; settings: probe [4-14C]-11-dexycorticosterone
T3 sequence (P19099 whole entry): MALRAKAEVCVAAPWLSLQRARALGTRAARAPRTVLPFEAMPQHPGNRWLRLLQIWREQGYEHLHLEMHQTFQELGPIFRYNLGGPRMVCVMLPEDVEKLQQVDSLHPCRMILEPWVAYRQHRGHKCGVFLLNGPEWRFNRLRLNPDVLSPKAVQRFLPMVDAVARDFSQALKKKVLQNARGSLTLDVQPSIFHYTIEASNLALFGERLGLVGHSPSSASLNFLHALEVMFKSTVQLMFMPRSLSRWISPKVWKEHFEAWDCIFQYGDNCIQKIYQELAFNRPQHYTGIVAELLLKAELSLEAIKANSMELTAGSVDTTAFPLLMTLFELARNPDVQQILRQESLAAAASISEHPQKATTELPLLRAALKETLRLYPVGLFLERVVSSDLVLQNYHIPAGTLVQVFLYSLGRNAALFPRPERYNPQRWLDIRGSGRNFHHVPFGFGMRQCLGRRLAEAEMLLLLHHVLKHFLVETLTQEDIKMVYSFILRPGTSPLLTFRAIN
In short: (§3)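 V79MZh cells expressing human CYP11B1 or CYP11B2, incubated with [4-14C]-11-deoxycorticosterone as substrate; inhibitors tested at 0.2 µM.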

CYP11B1 = molecular target: T4, CYP11B1 (Homo sapiens, UniProt P15538); assay: Inhibition of human CYP11B1 at 0.2 uM using [4-14C]-11-dexycorticosterone as a substrate; settings: probe [4-14C]-11-dexycorticosterone; in short: as §3
T4 sequence (P15538 whole entry): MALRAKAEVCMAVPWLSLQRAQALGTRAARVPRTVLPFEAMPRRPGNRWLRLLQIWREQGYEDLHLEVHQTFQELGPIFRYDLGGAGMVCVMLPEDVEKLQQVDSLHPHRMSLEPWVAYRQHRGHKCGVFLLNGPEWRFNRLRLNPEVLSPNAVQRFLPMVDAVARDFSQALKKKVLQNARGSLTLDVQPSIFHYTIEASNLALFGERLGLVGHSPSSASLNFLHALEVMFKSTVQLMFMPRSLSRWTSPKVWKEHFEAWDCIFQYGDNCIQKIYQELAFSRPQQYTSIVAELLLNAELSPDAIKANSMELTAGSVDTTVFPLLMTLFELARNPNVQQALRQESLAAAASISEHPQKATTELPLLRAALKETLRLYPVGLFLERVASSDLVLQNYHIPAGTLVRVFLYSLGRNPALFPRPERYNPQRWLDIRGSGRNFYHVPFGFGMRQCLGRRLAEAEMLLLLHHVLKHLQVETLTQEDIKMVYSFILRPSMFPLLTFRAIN

[3] = AUC (0 to infinity) in Wistar rat at 50 mg/kg, po; type: ADME, organism-based; parameters: time infinity, dose 50 mg/kg, route oral; settings: plasma
In short: (§4)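 Male Wistar rats dosed orally at 50 mg/kg, or as acetate at 56 mg/kg (equivalent to 50 mg/kg parent). Plasma drug levels by LC–MS; non-compartmental analysis on mean plasma concentration–time data, values below detection limit set to zero. AUC, Cmax, tmax, terminal t1/2 and intrinsic hepatic clearance derived.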

[4] = Cmax in Wistar rat at 50 mg/kg, po; type: ADME, organism-based; parameters: dose 50 mg/kg, route oral; settings: in vivo; in short: as §4
CYP2D6 = CYP2D6 (Homo sapiens, UniProt P10635); assay: Inhibition of hepatic CYP2D6 expressed in insect microsomes at 1 uM; type: ADME, Microsome; in short: as §2
Rattus norvegicus [5] = assay: Intrinsic clearance in Wistar rat at 50 mg/kg, po; type: ADME, organism-based; parameters: dose 50 mg/kg, route oral; settings: in vivo; in short: as §4
Rattus norvegicus [6] = assay: Reduction in plasma testosterone level in Wistar rat at 50 mg/kg, po after 2 hrs; type: functional; parameters: scale not given: the % may be the effect or the level left
Rattus norvegicus [7] = assay: Reduction in plasma testosterone level in Wistar rat at 50 mg/kg, po after 8 hrs; type: functional; parameters: scale not given: the % may be the effect or the level left
Rattus norvegicus [8] = assay: Reduction in plasma testosterone level in Wistar rat at 50 mg/kg, po after 6 hrs; type: functional; parameters: scale not given: the % may be the effect or the level left
[9] = Terminal half life in Wistar rat at 50 mg/kg, po; type: ADME, organism-based; parameters: dose 50 mg/kg, route oral; settings: in vivo; in short: as §4
Rattus norvegicus [10] = assay: Reduction in plasma testosterone level in Wistar rat at 50 mg/kg, po after 24 hrs; type: functional; parameters: Activity: scale not given: the % may be the effect or the level left
Rattus norvegicus [11] = assay: Reduction in plasma testosterone level in Wistar rat at 50 mg/kg, po after 4 hrs; type: functional; parameters: scale not given: the % may be the effect or the level left
Rattus norvegicus [12] = assay: Reduction in plasma testosterone level in Wistar rat at 50 mg/kg, po after 1 hr; type: functional; parameters: scale not given: the % may be the effect or the level left
CYP2B6 = molecular target: T5, CYP2B6 (Homo sapiens, UniProt P20813); assay: Inhibition of hepatic CYP2B6 expressed in insect microsomes at 1 uM; type: ADME, Microsome; in short: as §2
T5 sequence (P20813 whole entry): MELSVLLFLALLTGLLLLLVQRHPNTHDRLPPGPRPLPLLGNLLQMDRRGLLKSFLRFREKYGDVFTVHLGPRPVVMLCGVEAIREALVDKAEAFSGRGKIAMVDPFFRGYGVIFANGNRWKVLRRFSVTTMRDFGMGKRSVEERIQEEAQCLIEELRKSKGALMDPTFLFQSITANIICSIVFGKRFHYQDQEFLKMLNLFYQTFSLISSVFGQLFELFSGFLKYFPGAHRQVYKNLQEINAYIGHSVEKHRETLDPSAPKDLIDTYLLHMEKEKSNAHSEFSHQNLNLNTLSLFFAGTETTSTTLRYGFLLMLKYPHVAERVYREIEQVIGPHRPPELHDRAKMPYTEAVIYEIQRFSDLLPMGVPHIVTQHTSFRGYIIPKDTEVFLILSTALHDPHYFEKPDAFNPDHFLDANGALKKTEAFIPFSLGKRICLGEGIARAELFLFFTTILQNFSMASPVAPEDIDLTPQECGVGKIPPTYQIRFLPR

[13] = Tmax in Wistar rat at 50 mg/kg, po; type: ADME, organism-based; parameters: dose 50 mg/kg, route oral; settings: in vivo; in short: as §4
Rattus norvegicus [14] = assay: Intrinsic clearance in Wistar rat at 56 mg/kg, po; type: ADME, organism-based; parameters: dose 56 mg/kg, route oral; settings: in vivo; in short: as §4

Chain of CYP3A4 (P08684 whole entry): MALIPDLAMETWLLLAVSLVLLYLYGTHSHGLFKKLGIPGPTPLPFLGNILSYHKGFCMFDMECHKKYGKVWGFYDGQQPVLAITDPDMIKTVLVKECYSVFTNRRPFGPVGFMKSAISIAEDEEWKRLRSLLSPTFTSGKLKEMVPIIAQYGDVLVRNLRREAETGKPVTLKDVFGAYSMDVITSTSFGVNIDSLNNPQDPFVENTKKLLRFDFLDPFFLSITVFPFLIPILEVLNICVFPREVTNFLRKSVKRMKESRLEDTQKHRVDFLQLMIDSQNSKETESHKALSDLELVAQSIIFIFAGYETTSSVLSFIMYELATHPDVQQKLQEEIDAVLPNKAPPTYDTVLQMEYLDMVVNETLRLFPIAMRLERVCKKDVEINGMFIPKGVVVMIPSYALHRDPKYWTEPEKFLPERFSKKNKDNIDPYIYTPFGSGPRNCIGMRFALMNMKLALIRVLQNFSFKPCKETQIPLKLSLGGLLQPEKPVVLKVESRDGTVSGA
Chain of CYP2D6 (P10635 whole entry): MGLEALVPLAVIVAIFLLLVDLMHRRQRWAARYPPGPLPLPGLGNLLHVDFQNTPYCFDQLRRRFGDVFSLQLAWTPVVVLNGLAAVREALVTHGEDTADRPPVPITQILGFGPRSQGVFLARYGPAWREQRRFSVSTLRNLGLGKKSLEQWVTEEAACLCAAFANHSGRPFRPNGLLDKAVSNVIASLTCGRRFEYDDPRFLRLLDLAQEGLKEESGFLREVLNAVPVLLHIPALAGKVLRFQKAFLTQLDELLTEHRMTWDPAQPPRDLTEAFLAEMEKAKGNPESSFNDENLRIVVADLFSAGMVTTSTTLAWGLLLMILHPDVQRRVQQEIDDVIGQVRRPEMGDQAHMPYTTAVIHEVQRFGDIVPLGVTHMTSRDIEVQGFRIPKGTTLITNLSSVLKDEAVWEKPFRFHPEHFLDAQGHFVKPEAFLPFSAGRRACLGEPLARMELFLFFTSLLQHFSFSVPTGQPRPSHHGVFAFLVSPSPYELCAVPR

SMILES: CCC(c1ccc(-c2ccc(N3CCOCC3)cc2)cc1)n1ccnc1 (stereo not drawn)
pIC50 [1]: 5.66

SMILES: CCC(CC)(c1ccc(-c2ccc(F)cc2)cc1)n1ccnc1
inhibition at 1 µM (CYP1A2): 51%
inhibition at 1 µM (CYP3A4): 95%
pIC50 [1]: 5.89

SMILES: CC(c1ccc2c(c1)Cc1cc(F)ccc1-2)n1ccnc1 (stereo not drawn)
pIC50 [1]: 6.77

SMILES: CCC(c1ccc(-c2ccc(N(C)C)cc2)cc1)n1ccnc1 (stereo not drawn)
pIC50 [1]: < 5.30

SMILES: FC(F)(F)c1ccc(-c2ccc(Cn3ccnc3)cc2)cc1
pIC50 [1]: < 5.30

SMILES: CC(c1ccc2c(c1)Cc1cc(O)ccc1-2)n1ccnc1 (stereo not drawn)
inhibition at 1 µM (CYP1A2): 93%
inhibition at 1 µM (CYP3A4): 89%
inhibition at 0.2 µM (CYP11B2): 98%
pIC50 [1]: 7.00
inhibition at 0.2 µM (CYP11B1): 96%

SMILES: c1ccc(-c2ccc(C(C3CCCCC3)n3ccnc3)cc2)cc1 (stereo not drawn)
pIC50 [1]: 5.98

SMILES: c1ccc(CC(c2ccc(-c3ccccc3)cc2)n2ccnc2)cc1 (stereo not drawn)
pIC50 [1]: 6.11

SMILES: CCC(c1ccc(-c2ccc(F)cc2)cc1)n1ccnc1 (stereo not drawn)
AUC(0-inf) [3]: 70700 ng·h/mL
Cmax [4]: 3290 ng/mL
inhibition at 1 µM (CYP2D6): 54%
CL (Rattus norvegicus [5]): 12 mL/min/kg
Activity (Rattus norvegicus [6]): 11.7%
Activity (Rattus norvegicus [7]): 13.4%
Activity (Rattus norvegicus [8]): 13.9%
half-life [9]: 10 h
inhibition at 1 µM (CYP1A2): 97%
inhibition at 1 µM (CYP3A4): 88%
inhibition at 0.2 µM (CYP11B2): 66%
Activity (Rattus norvegicus [10]): 36.7%
pIC50 [1]: 6.46
inhibition at 0.2 µM (CYP11B1): 66%
Activity (Rattus norvegicus [11]): 13.9%
Activity (Rattus norvegicus [12]): 16.5%
inhibition at 1 µM (CYP2B6): 46%
Tmax [13]: 6 h

SMILES: CC(=O)O[C@H]1CC[C@@]2(C)C(=CC[C@@H]3[C@@H]2CC[C@]2(C)C(c4cccnc4)=CC[C@@H]32)C1 [ABIRATERONE ACETATE]
Activity (Rattus norvegicus [6]): 44%
Activity (Rattus norvegicus [7]): 35.6%
Activity (Rattus norvegicus [8]): 43.3%
CL (Rattus norvegicus [14]): 187 mL/min/kg
relative plasma testosterone level (Rattus norvegicus [10]): 476%
Activity (Rattus norvegicus [11]): 43.5%
Activity (Rattus norvegicus [12]): 92.5%

SMILES: C[C@]12CC[C@H](O)CC1=CC[C@@H]1[C@@H]2CC[C@]2(C)C(c3cccnc3)=CC[C@@H]12 [ABIRATERONE]
inhibition at 1 µM (CYP3A4): 27%

SMILES: c1ccc(-c2ccc(C(c3ccccc3)n3ccnc3)cc2)cc1 (stereo not drawn) [BIFONAZOLE]
pIC50 [1]: 6.10

Further lines, results first:

inhibition at 1 µM (CYP3A4): 52%
pIC50 [1]: 5.77
SMILES: CCC(c1ccc(-c2ccc(NC(=O)OC(C)(C)C)cc2)cc1)n1ccnc1 (stereo not drawn)

pIC50 [1]: 6.43
SMILES: CCC(c1ccc(-c2ccc(O)cc2)cc1)n1ccnc1 (stereo not drawn)

pIC50 [2]: 8.40
inhibition at 1 µM (CYP1A2): 98%
inhibition at 1 µM (CYP3A4): 89%
pIC50 [1]: 6.95
SMILES: CC(c1ccc2c(c1)Cc1ccccc1-2)n1ccnc1 (stereo not drawn)

pIC50 [1]: 6.41
SMILES: c1ccc2c(c1)Cc1cc(Cn3ccnc3)ccc1-2

pIC50 [1]: 5.42
SMILES: CC(C)(c1ccc(-c2ccc(F)cc2)cc1)n1ccnc1

pIC50 [1]: < 5.30
SMILES: OCCC(c1ccc(-c2ccc(F)cc2)cc1)n1ccnc1 (stereo not drawn)

pIC50 [1]: < 5.30
SMILES: CCC(c1ccc(-c2ccc(OC(F)(F)F)cc2)cc1)n1ccnc1 (stereo not drawn)

pIC50 [1]: < 5.30
SMILES: CCC(c1ccc(-c2ccc(NC(C)=O)cc2)cc1)n1ccnc1 (stereo not drawn)
